Test results: ChEMBL document CHEMBL1125414, “A novel class of calcium-entry blockers: the 1[[4-(aminoalkoxy)phenyl]sulfonyl]indolizines” (J Med Chem, 1992)
pIC50: −log10 of the molar value.

Columns and labels:
[1] = Displacement of [3H]nitrendipine binding to L-type calcium channel of Guinea pig cerebral cortex membranes; assay type: tissue-based, Cavia porcellus
Rattus norvegicus = species: Rattus norvegicus; assay: Molar concentration required to block [Ca2+] induced contraction of K+ depolarized rat aorta by 50%; assay type: functional
Method in brief: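 Spiral strips of thoracic aorta from male Wistar rats in modified Krebs solution, 95% O2/5% CO2, 37 °C, depolarized preparation. pD2 taken as negative log molar antagonist concentration reducing maximal contraction by 50%.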

Row | pIC50 [1] | pIC50 (Rattus norvegicus) | SMILES
1 | 8.68 | 7.67 | CCCCN(CCCC)CCCOc1ccc(S(=O)(=O)c2c(C(C)C)cn3ccccc23)cc1
2 | 6.19 | 6.02 | CCCN(CCC)CCCOc1ccc(S(=O)(=O)c2c(C)cn3ccccc23)cc1
3 | 9.08 | 7.73 | CCCCN(CCCOc1ccc(S(=O)(=O)c2c(C(C)C)cn3ccccc23)cc1)CCc1ccc(OC)c(OC)c1
4 | 6.70 | 6.41 | CC(C)c1cn2ccccc2c1S(=O)(=O)c1ccc(OCCCN(C)C)cc1
5 | 6.95 | 5.39 | CCCCN(CCCC)CCCOc1ccc(S(=O)(=O)c2c(C3CCCCC3)cn3ccccc23)cc1
6 | 8.60 | 7.96 | CCCCN(CCCC)CCCOc1ccc(S(=O)(=O)c2c(C3CC3)cn3ccccc23)cc1
7 | 9.72 | 8.67 | COc1cc(CCN(C)CCCOc2ccc(S(=O)(=O)c3c(C(C)C)cn4ccccc34)cc2)cc(OC)c1
8 | 6.56 | 6.45 | CCc1cn2ccccc2c1S(=O)(=O)c1ccc(OCCCN2CCCCC2)cc1
9 | 7.05 | 6.35 | CC(C)(C)NCCCOc1ccc(S(=O)(=O)c2c(C(C)(C)C)cn3ccccc23)cc1
10 | – | 7.87 | CCc1cn2ccccc2c1S(=O)(=O)c1ccc(OCCCN(C)CCc2ccc(OC)c(OC)c2)cc1
11 | 7.23 | 6.52 | COc1ccc([C@@H]2Sc3ccccc3N(CCN(C)C)C(=O)[C@@H]2OC(C)=O)cc1 [DILTIAZEM]
12 | 8.89 | 7.69 | CCCCN(CCCC)CCCCOc1ccc(S(=O)(=O)c2c(C(C)C)cn3ccccc23)cc1
13 | 7.29 | 6.64 | CCN(CC)CCCOc1ccc(S(=O)(=O)c2c(C(C)C)cn3ccccc23)cc1
14 | 8.35 | 7.64 | CC(C)c1cn2ccccc2c1S(=O)(=O)c1ccc(OCCCNCc2ccccc2)cc1
15 | 6.74 | 6.82 | CCCN(CCC)CCCOc1ccc(S(=O)(=O)c2c(CC)cn3ccccc23)cc1
16 | 8.20 | 7.20 | CCCCCN(CCCCC)CCCOc1ccc(S(=O)(=O)c2c(CC)cn3ccccc23)cc1
17 | 8.19 | 4.52 | CCCCCCCCN(CCCCCCCC)CCCOc1ccc(S(=O)(=O)c2c(C(C)C)cn3ccccc23)cc1
18 | 8.34 | 7.48 | CCCCN(CCCC)CCCCOc1ccc(S(=O)(=O)c2c(CC)cn3ccccc23)cc1
19 | 9.21 | 8.50 | COc1ccc(CN(C)CCCOc2ccc(S(=O)(=O)c3c(C(C)C)cn4ccccc34)cc2)cc1OC
20 | 7.85 | 7.50 | CCCCN(CCCC)CCCOc1ccc(S(=O)(=O)c2c(CC)cn3ccccc23)cc1
21 | 8.02 | 7.28 | CCCCN(CCCC)CCCOc1ccc(S(=O)(=O)c2c(C(C)(C)C)cn3ccccc23)cc1
22 | 9.13 | 8.41 | COc1ccc(CCN(C)CCCOc2ccc(S(=O)(=O)c3c(C4CC4)cn4ccccc34)cc2)cc1OC
23 | 6.42 | 6.40 | COc1ccc(NCCCOc2ccc(S(=O)(=O)c3c(C(C)C)cn4ccccc34)cc2)cc1OC
24 | 8.34 | 7.96 | CCc1cn2ccccc2c1S(=O)(=O)c1ccc(OCCCNCCc2ccc(OC)c(OC)c2)cc1
25 | – | 5.47 | CCN(CC)CCCOc1ccc(S(=O)(=O)c2c(C)cn3ccccc23)cc1
26 | 6.89 | 6.24 | CCCCc1cn2ccccc2c1S(=O)(=O)c1ccc(OCCCN(CCC)CCC)cc1

Row | pIC50 [1] | pIC50 (Rattus norvegicus) | SMILES
27 | 6.81 | 5.79 | CCCCN(CCCC)CCCOc1ccc(S(=O)(=O)c2c(-c3ccccc3)cn3ccccc23)cc1
28 | 7.37 | 7.18 | CC(C)(C)NCCCOc1ccc(S(=O)(=O)c2c(C3CC3)cn3ccccc23)cc1
29 | 8.18 | 7.09 | CC(C)c1cn2ccccc2c1S(=O)(=O)c1ccc(OCCCN2CCC(c3ccccc3)CC2)cc1
30 | 7.85 | 6.69 | CC(C)c1cn2ccccc2c1S(=O)(=O)c1ccc(OCCCN2CCN(c3ccccc3)CC2)cc1
31 | 9.21 | 8.25 | COc1ccc(CCN(C)CCCOc2ccc(S(=O)(=O)c3c(C(C)C)cn4ccccc34)cc2)cc1OC [FANTOFARONE]
32 | 8.35 | 7.84 | COc1ccc(CN(C)CCCCOc2ccc(S(=O)(=O)c3c(C(C)C)cn4ccccc34)cc2)cc1OC
33 | 7.76 | 7.38 | CC(C)c1cn2ccccc2c1S(=O)(=O)c1ccc(OCCCNC(C)(C)C)cc1
34 | 7.48 | 7.14 | CCCCN(CCCC)CCOc1ccc(S(=O)(=O)c2c(CC)cn3ccccc23)cc1
35 | 6.89 | 6.38 | CCc1cn2ccccc2c1S(=O)(=O)c1ccc(OCCCNC(C)(C)C)cc1
36 | 8.40 | 7.09 | CC(C)c1cn2ccccc2c1S(=O)(=O)c1ccc(OCCCNCCc2ccccc2)cc1
37 | 7.85 | 7.27 | CCCCN(CCCC)CCCOc1ccc(S(=O)(=O)c2c(CCC)cn3ccccc23)cc1
38 | 8.59 | 8.10 | COc1cccc(CCN(C)CCCOc2ccc(S(=O)(=O)c3c(C(C)C)cn4ccccc34)cc2)c1
39 | 9.05 | 7.05 | CCCCCN(CCCCC)CCCOc1ccc(S(=O)(=O)c2c(C(C)C)cn3ccccc23)cc1
40 | 7.42 | 7.33 | COc1ccc(CCN(C)CCCC(C#N)(c2ccc(OC)c(OC)c2)C(C)C)cc1OC (stereo unspecified)
41 | 8.92 | 7.89 | COc1ccc(CNCCCOc2ccc(S(=O)(=O)c3c(C(C)C)cn4ccccc34)cc2)cc1OC
42 | 9.28 | 8.63 | COc1cc(CCNCCCOc2ccc(S(=O)(=O)c3c(C(C)C)cn4ccccc34)cc2)cc(OC)c1
43 | 8.74 | 8.30 | COc1ccc(CCNCCCOc2ccc(S(=O)(=O)c3c(C(C)C)cn4ccccc34)cc2)cc1OC
44 | 9.22 | 8.65 | COc1cc(CCN(C)CCCOc2ccc(S(=O)(=O)c3c(C(C)C)cn4ccccc34)cc2)cc(OC)c1OC
45 | – | 6.99 | CCCN(CCC)CCCOc1ccc(S(=O)(=O)c2c(C(C)C)cn3ccccc23)cc1
46 | 8.06 | 7.65 | COc1ccc(CCN(C)CCCOc2ccc(S(=O)(=O)c3c(C(C)C)cn4ccccc34)cc2)cc1
47 | 8.72 | 8.33 | COc1ccc(CN(C)CCCOc2ccc(S(=O)(=O)c3c(C4CC4)cn4ccccc34)cc2)cc1OC
48 | 7.16 | 6.79 | CCCCN(CCCC)CCCOc1ccc(S(=O)(=O)c2c(C)cn3ccccc23)cc1
49 | 7.66 | 6.55 | CCCCc1cn2ccccc2c1S(=O)(=O)c1ccc(OCCCN(CCCC)CCCC)cc1
50 | 7.70 | 7.01 | CCCCN(CCCC)CCCCCOc1ccc(S(=O)(=O)c2c(CC)cn3ccccc23)cc1
51 | 8.64 | 7.67 | COc1ccc(CCN(C)CCCCOc2ccc(S(=O)(=O)c3c(C(C)C)cn4ccccc34)cc2)cc1OC

Row | SMILES | pIC50 [1] | pIC50 (Rattus norvegicus)
52 | COC(=O)C1=C(C)NC(C)=C(C(=O)OC)C1c1ccccc1[N+](=O)[O-] [NIFEDIPINE] | 8.60 | 8.94
